Results: ChEMBL document CHEMBL1138692 (Bioorg Med Chem Lett, 2004)

Experiments:
MT4 [1] = test: Antiviral activity against PI resistant virus D545701 was determined in MT-4 cell line; type: functional, cell-based; settings: Homo sapiens
Method in brief: (§1)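 Antiviral IC50 measured in MT4 cells infected with the named HIV strain: wild-type HXB2, or the multi-PI-resistant EP13 or D545701.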

[2] = target: Human immunodeficiency virus type 1 protease (Human immunodeficiency virus 1, UniProt Q72874); test: Inhibition of HIV-1 Protease activity
MT4 [3] = test: Antiviral activity against PI resistant virus EP13 was determined in MT-4 cell line; type: functional, cell-based; settings: Homo sapiens; method in brief: as §1
MT4 [4] = test: Antiviral activity against wild-type HIV virus (HXB2) was determined in MT-4 cell line; type: functional, cell-based; settings: Homo sapiens; method in brief: as §1
MT4 [5] = test: Antiviral activity against PI resistant virus EP13 in MT-4 cell line; type: functional, cell-based; settings: Homo sapiens; method in brief: as §1
MT4 [6] = test: Antiviral activity against PI resistant virus D545701 in MT-4 cell line; type: functional, cell-based; settings: Homo sapiens; method in brief: as §1
MT4 [7] = test: Antiviral activity against wild-type HIV virus (HXB2) in MT-4 cell line; type: functional, cell-based; settings: Homo sapiens; method in brief: as §1
[8] = Half life period in rat; type: ADME, organism-based; settings: in vivo
[9] = Oral bioavailability in rat; type: ADME, organism-based; settings: in vivo

| Structure (SMILES) | IC50 (MT4 [1]) [nM] | Ki [2] [nM] | IC50 (MT4 [3]) [nM] | IC50 (MT4 [4]) [nM] | IC50 (MT4 [5]) [nM] | IC50 (MT4 [6]) [nM] | IC50 (MT4 [7]) [nM] | half-life [8] [h] | bioavailability [9] [%] |
| --- | --- | --- | --- | --- | --- | --- | --- | --- | --- |
| CC(C)CN(C[C@@H](O)[C@H](Cc1ccccc1)NC(=O)O[C@H]1CCOC1)S(=O)(=O)c1ccc(N)cc1 | > 1000 | 0.057 | 440 | 130 | – | – | – | – | – |
| COC(=O)NCCCCCC(C)(C)CN(C[C@@H](O)[C@H](Cc1ccccc1)NC(=O)O[C@H]1CO[C@H]2OCC[C@H]21)S(=O)(=O)c1ccc2c(c1)OCO2 | 65 | 0.00012 | 46 | 5.5 | – | – | – | – | – |
| COC(=O)NCCCC(C)(C)CN(C[C@@H](O)[C@H](Cc1ccccc1)NC(=O)O[C@H]1CO[C@H]2OCC[C@H]21)S(=O)(=O)c1cccc(N)c1 | 100 | 0.00021 | 36 | 18 | – | – | – | – | – |
| COC(=O)NCCCC(C)(C)CN(C[C@@H](O)[C@H](Cc1ccccc1)NC(=O)O[C@H]1CO[C@H]2OCC[C@H]21)S(=O)(=O)c1ccc2c(c1)OCO2 | 66 | 0.00052 | 38 | 4.7 | – | – | – | – | – |
| CC(C)(CCCN)CN(C[C@@H](O)[C@H](Cc1ccccc1)NC(=O)O[C@H]1CO[C@H]2OCC[C@H]21)S(=O)(=O)c1ccc2c(c1)OCO2 | – | – | – | – | 540 | 730 | 370 | – | – |
| CC(=O)NCCCC(C)(C)CN(C[C@@H](O)[C@H](Cc1ccccc1)NC(=O)O[C@H]1CO[C@H]2OCC[C@H]21)S(=O)(=O)c1ccc2c(c1)OCO2 | 120 | – | 30 | 23 | – | – | – | – | – |
| CNC(=O)NCCCC(C)(C)CN(C[C@@H](O)[C@H](Cc1ccccc1)NC(=O)O[C@H]1CO[C@H]2OCC[C@H]21)S(=O)(=O)c1ccc2c(c1)OCO2 | 200 | – | 110 | 38 | – | – | – | – | – |
| CC(C)(CCCNS(C)(=O)=O)CN(C[C@@H](O)[C@H](Cc1ccccc1)NC(=O)O[C@H]1CO[C@H]2OCC[C@H]21)S(=O)(=O)c1ccc2c(c1)OCO2 | 150 | – | 47 | 33 | – | – | – | – | – |
| COC(=O)NCCC(C)(C)CN(C[C@@H](O)[C@H](Cc1ccccc1)NC(=O)O[C@H]1CO[C@H]2OCC[C@H]21)S(=O)(=O)c1ccc2c(c1)OCO2 | 40 | 0.00016 | 22 | 1.4 | – | – | – | – | – |
| COC(=O)NCCCCC(C)(C)CN(C[C@@H](O)[C@H](Cc1ccccc1)NC(=O)O[C@H]1CO[C@H]2OCC[C@H]21)S(=O)(=O)c1ccc2c(c1)OCO2 | 9.2 | – | 15 | 1.6 | – | – | – | 1.3 | 20 |
| COC(=O)NCCCC(C)(C)CN(C[C@@H](O)[C@H](Cc1ccccc1)NC(=O)O[C@H]1CO[C@H]2OCC[C@H]21)S(=O)(=O)c1ccc(N)cc1 | – | 0.00026 | – | – | 46 | 95 | 31 | – | – |
| CC(C)(C)NC(=O)[C@@H]1CN(Cc2cccnc2)CCN1C[C@@H](O)C[C@@H](Cc1ccccc1)C(=O)N[C@H]1c2ccccc2C[C@H]1O | 440 | – | 330 | 50 | – | – | – | – | – |
| Cc1c(O)cccc1C(=O)N[C@@H](CSc1ccccc1)[C@H](O)CN1C[C@H]2CCCC[C@H]2C[C@H]1C(=O)NC(C)(C)C | > 1000 | – | 450 | 320 | – | – | – | – | – |
